2 molecules from ChEMBL document CHEMBL1152298 (J Med Chem, 2008) can be followed below.

The nature of assay [1]: Displacement of [3H]Ro-151788 from benzodiazepine binding site of GABAA alpha-1-beta-2-gamma-2 R132C receptor mutant expressed in HEK293T cells. Format: cell-based. The note with it: hek-293t. On the technique in general: In a radioligand displacement assay an active substance lowers the binding of a labelled ligand.
Assay [2] in a line: Displacement of [3H]Ro-151788 from benzodiazepine binding site of GABAA alpha-1-beta-2-gamma-2 D56C receptor mutant expressed in HEK293T cells. Format: cell-based. The following applies: hek-293t.
The nature of assay [3]: Displacement of [3H]Ro15-1788 from benzodiazepine binding site of GABAA alpha-1 F99C beta2gamma2 receptor mutant expressed in HEK293T cells. Format: cell-based. The following applies: hek-293t.
Assay [4] is described as follows: Displacement of [3H]Ro-151788 from benzodiazepine binding site of GABAA alpha-1-beta-2-gamma-2 […] receptor mutant expressed in HEK293T cells. In kind it is cell-based. The note with it: hek-293t.
A short description of assay [5]: Displacement of [3H]Ro-151788 from benzodiazepine binding site of GABAA alpha1 V202C beta2gamma2 receptor mutant expressed in HEK293T cells. In kind it is cell-based. The note with it: hek-293t.
The nature of assay [6]: Displacement of [3H]Ro-151788 from benzodiazepine binding site of GABAA alpha-1-beta-2-gamma-2 R194C receptor mutant expressed in HEK293T cells. In kind it is cell-based. The following applies: hek-293t. Summed up:
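Transiently expressed in HEK293T (CaHPO4 transfection, equal α/β/γ DNA, 4 μg/subunit; cysteine-mutant γ2L with WT α1, β2). […] One-site competition fit for IC50; Ki by Cheng-Prusoff; mean ± SD, three experiments in triplicate; mutant/WT Ki ratio.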

A short description of assay [7]: Displacement of [3H]Ro-151788 from benzodiazepine binding site of GABAA alpha-1-beta-2-gamma-2 T142C receptor mutant expressed in HEK293T cells. The following applies: hek-293t. In kind it is cell-based.
The nature of assay [8]: Displacement of [3H]Ro15-1788 from benzodiazepine binding site of GABAA alpha-1 T206C beta2gamma2 receptor mutant expressed in HEK293T cells. In kind it is cell-based. The note with it: hek-293t.
The nature of assay [9]: Displacement of [3H]Ro-151788 from benzodiazepine binding site of GABAA alpha1 S205C beta2gamma2 receptor mutant expressed in HEK293T cells. In kind it is cell-based. The note with it: hek-293t.
Assay [10] in a line: Displacement of [3H]Ro-151788 from benzodiazepine binding site of GABAA alpha1 A160C beta2gamma2 receptor mutant expressed in HEK293T cells. The note with it: hek-293t. In kind it is cell-based.
Assay [11] concerns the target GABA A receptor alpha-3/beta-2/gamma-2 (Rattus norvegicus, UniProt P18508+P20236+P63138). The assay is described as follows: Displacement of [3H]Ro-151788 from benzodiazepine binding site of GABAA alpha-3-beta-2-gamma-2 receptor expressed in HEK293T cells. Format: cell-based, HEK-293T. Put shortly: (§1)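 α2 or α3 subunits were co-transfected with β2 and γ2, all in pRK5, into HEK293T cells by CaHPO4 precipitation at 4 μg per subunit. Membranes were prepared at 48 h. IC50 came from a one-site competition fit and was converted to Ki by Cheng-Prusoff. Mean ± SD of ≥3 experiments.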

Assay [12] can be described thus: Displacement of [3H]Ro15-1788 from benzodiazepine binding site of GABAA alpha-1 G157C beta2gamma2 receptor mutant expressed in HEK293T cells. Format: cell-based. The note with it: hek-293t.
Assay [13] in a line: Displacement of [3H]Ro-151788 from benzodiazepine binding site of GABAA alpha-1-beta-2-gamma-2 T81C receptor mutant expressed in HEK293T cells. In kind it is cell-based. The following applies: hek-293t.
The nature of assay [14]: Displacement of [3H]Ro-151788 from benzodiazepine binding site of GABAA alpha-1-beta-2-gamma-2 M130C receptor mutant expressed in HEK293T cells. In kind it is cell-based. The note with it: hek-293t.
Assay [15] is described as follows: Displacement of [3H]Ro-151788 from benzodiazepine binding site of GABAA alpha1 S204C beta2gamma2 receptor mutant expressed in HEK293T cells. In kind it is cell-based. The following applies: hek-293t.
The nature of assay [16]: Displacement of [3H]Ro-151788 from benzodiazepine binding site of GABAA alpha-1-beta-2-gamma-2 L140C receptor mutant expressed in HEK293T cells. In kind it is cell-based. The note with it: hek-293t.
The nature of assay [17]: Displacement of [3H]Ro-151788 from benzodiazepine binding site of GABAA alpha-1-beta-2-gamma-2 R185C receptor mutant expressed in HEK293T cells. Format: cell-based. The following applies: hek-293t.
Assay [18] is described as follows: Displacement of [3H]Ro15-1788 from benzodiazepine binding site of GABAA alpha1 T162C beta-2-gamma-2 receptor mutant expressed in HEK293T cells. In kind it is cell-based. The note with it: hek-293t. Summed up: (§2)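 Cysteine mutant α1 subunit made by recombinant PCR, co-transfected with WT β2 and γ2L (equal DNA ratios, 4 μg/subunit, CaHPO4 method) into HEK293T cells; membranes harvested 48 h post-transfection. One-site competition fit; Ki by Cheng-Prusoff; three experiments in triplicate, mean ± SD.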

Assay [19] addresses GABA A receptor alpha-2/beta-2/gamma-2 (Rattus norvegicus, UniProt P18508+P23576+P63138). The assay is described as follows: Displacement of [3H]Ro-151788 from benzodiazepine binding site of GABAA alpha-2-beta-2-gamma-2 receptor expressed in HEK293T cells. In kind it is cell-based, HEK-293T. Summed up:
as §1

A short description of assay [20]: Displacement of [3H]Ro-151788 from benzodiazepine binding site of GABAA alpha-1-beta-2-gamma-2 T126C receptor mutant expressed in HEK293T cells. In kind it is cell-based. The following applies: hek-293t.
Assay [21] can be described thus: Displacement of [3H]Ro15-1788 from benzodiazepine binding site of GABAA alpha-1 G200C beta2gamma2 receptor mutant expressed in HEK293T cells. Format: cell-based. The note with it: hek-293t.
Assay [22] can be described thus: Displacement of [3H]Ro15-1788 from benzodiazepine binding site of GABAA alpha-1 V211C beta2gamma2 receptor mutant expressed in HEK293T cells. The note with it: hek-293t. Format: cell-based. Put shortly:
as §2

A short description of assay [23]: Displacement of [3H]Ro-151788 from benzodiazepine binding site of GABAA alpha-1-beta-2-gamma-2 A79C receptor mutant expressed in HEK293T cells. The note with it: hek-293t. Format: cell-based.
In assay [24] the test system is HEK-293T. Kind of assay: Displacement of [3H]Ro-151788 from benzodiazepine binding site of GABAA alpha-1-beta-2-gamma-2 F77C receptor mutant expressed in HEK293T cells. Format: cell-based. Put shortly: (§3)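 HEK293T cells in MEM with 10% FBS were transiently transfected by CaHPO4 precipitation with α1, β2 and γ2L subunits (WT or PCR-made, sequence-verified cysteine mutant) in pUNIV, using equal ratios at 4 μg per subunit. Membranes were harvested at 48 h. […] Ki was derived from a one-site fit using Cheng-Prusoff. Mean ± SD, three experiments in triplicate.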

Assay [25] relates to HEK-293T. Kind of assay: Displacement of [3H]Ro15-1788 from benzodiazepine binding site of GABAA alpha1 Y209C beta2gamma2 receptor mutant expressed in HEK293T cells. Format: cell-based. Put shortly:
as §3

Assay [26] concerns HEK-293T. Kind of assay: Displacement of [3H]Ro-151788 from benzodiazepine binding site of GABAA alpha1 D97C beta2gamma2 receptor mutant expressed in HEK293T cells. Format: cell-based. Put shortly:
as §3

Calls of active or inactive are those of the source. No cut-off for these calls is given here.

GABA A receptor alpha-3/beta-2/gamma-2, sequence (P18508 whole entry): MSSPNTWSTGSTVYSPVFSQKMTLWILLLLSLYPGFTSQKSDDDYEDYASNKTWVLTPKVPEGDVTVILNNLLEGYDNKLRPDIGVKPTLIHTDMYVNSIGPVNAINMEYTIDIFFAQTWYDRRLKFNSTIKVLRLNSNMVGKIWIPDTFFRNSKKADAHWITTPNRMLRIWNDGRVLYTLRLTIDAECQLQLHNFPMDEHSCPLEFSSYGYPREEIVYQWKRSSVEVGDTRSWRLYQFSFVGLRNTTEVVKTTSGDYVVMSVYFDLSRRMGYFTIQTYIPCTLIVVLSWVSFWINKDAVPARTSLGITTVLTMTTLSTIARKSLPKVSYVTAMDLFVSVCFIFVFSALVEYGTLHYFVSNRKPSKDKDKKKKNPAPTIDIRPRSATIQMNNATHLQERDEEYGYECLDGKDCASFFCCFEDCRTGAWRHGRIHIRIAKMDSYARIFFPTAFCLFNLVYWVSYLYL
GABA A receptor alpha-3/beta-2/gamma-2, sequence (P20236 whole entry): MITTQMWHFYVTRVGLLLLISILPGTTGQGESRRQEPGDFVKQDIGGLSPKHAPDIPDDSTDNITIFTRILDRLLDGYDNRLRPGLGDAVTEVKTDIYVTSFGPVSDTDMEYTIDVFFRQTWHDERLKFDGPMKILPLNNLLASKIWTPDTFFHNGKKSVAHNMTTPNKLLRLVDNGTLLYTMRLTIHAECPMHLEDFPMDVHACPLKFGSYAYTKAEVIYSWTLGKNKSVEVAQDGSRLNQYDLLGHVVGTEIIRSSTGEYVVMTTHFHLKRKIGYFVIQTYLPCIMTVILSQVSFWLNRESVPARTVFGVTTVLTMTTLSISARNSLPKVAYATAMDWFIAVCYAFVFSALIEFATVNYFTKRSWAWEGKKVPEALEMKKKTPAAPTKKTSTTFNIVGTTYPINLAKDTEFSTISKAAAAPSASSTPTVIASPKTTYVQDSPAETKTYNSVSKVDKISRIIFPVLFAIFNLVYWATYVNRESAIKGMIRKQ
GABA A receptor alpha-3/beta-2/gamma-2, sequence (P63138 whole entry): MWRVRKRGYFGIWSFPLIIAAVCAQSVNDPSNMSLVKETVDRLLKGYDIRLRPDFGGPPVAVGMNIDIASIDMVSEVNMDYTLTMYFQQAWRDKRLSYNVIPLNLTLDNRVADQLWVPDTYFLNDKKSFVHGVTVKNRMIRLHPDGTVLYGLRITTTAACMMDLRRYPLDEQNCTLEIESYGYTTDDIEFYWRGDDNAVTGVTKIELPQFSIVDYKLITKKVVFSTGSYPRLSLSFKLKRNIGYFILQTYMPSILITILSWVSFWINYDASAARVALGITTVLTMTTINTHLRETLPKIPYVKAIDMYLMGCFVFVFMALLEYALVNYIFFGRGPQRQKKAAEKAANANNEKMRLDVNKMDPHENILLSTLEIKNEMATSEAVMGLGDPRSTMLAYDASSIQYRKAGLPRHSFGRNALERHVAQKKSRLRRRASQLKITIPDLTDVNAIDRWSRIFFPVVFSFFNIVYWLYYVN
GABA A receptor alpha-2/beta-2/gamma-2, sequence (P18508 whole entry): as the sequence (P18508 whole entry) above
GABA A receptor alpha-2/beta-2/gamma-2, sequence (P23576 whole entry): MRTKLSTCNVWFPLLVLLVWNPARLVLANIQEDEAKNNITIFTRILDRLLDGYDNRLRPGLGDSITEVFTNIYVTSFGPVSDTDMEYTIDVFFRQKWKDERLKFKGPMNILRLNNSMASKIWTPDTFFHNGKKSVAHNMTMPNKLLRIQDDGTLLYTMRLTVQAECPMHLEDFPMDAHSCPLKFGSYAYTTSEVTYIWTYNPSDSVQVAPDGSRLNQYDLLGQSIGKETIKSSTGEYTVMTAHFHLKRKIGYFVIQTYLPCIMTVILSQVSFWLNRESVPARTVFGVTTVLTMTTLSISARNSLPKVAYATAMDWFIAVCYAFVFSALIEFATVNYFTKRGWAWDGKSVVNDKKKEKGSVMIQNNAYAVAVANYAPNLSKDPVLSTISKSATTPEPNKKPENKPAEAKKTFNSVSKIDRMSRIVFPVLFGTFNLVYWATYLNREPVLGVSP
GABA A receptor alpha-2/beta-2/gamma-2, sequence (P63138 whole entry): as the sequence (P63138 whole entry) above

For orientation: Ki means the equilibrium dissociation constant of an inhibitor or competing ligand from its target. High values mean lower affinity, low ones higher affinity. `CN1CCN(C(=O)O[C@H]2c3nccnc3C(=O)N2c2ccc(Cl)cn2)CC1` [ESZOPICLONE]: the inhibition constant Ki amounted to 110 nM in assay [1]; 82.4 nM in [2]; 407 nM in assay [3]; 22.4 nM in [4]; 249 nM in [5]; 67 nM in [6]. In addition, the Ki in assay [7] amounted to 503 nM; in assay [8] it was 0.83 nM; in [9] it was 34.9 nM; in assay [10] it was 60.4 nM; in [11], 162 nM; in [12], 2100 nM. Moreover, the Ki in assay [13] amounted to 75.2 nM; in assay [14], 102 nM; in assay [15], 57.9 nM; in [16] it was 46.3 nM; in [17], 70.9 nM; in [18] it was 33.8 nM. The Ki was 114 nM in assay [19]; 71.9 nM in assay [20]; 119 nM in assay [21]; 62.4 nM in [22]; 393 nM in assay [23].
Turning to `CCOC(=O)c1ncn2c1CN(C)C(=O)c1cc(F)ccc1-2` [FLUMAZENIL], the outcome in the assay on HEK-293T [24], in the assay on HEK-293T [25] and in the assay with HEK-293T [26] was inactive.
